Assay results as given in ChEMBL document CHEMBL3400136, “Design and synthesis of new potassium channel activators derived from the ring opening of diazoxide: study of their vasodilatory effect, stimulation of elastin synthesis and inhibitory effect on insulin release” (Bioorg Med Chem, 2015).
Each block holds one compound with its values, some of them ahead of it. Activity calls are given as the source filed them. The calls are words filed in the database; no cut-off is given here.

Experiments:
Thoracic aorta [1] = test: Vasorelaxant activity in Wistar rat endothelium thoracic aortic ring assessed as inhibition of 30 mM KCl-induced contraction; assay type: functional, tissue-based
How it was run: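 Rings from adult Wistar rat thoracic aorta, with or without endothelium, under 1.5 g tension in oxygenated physiological solution at 37 °C, pH 7.36. Contraction by 30 mM KCl after 60 min equilibration, then cumulative drug to maximal relaxation. EC50 = concentration giving 50% relaxation of KCl contraction; mean ± sem.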

[2] = Dissociation constant, pKa of the compound by UV-Visible spctrophotometry; assay type: physicochemical
How it was run: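 UV–visible spectra recorded at ambient temperature in borate and phosphate buffers from pH 3 to 10, using neutral and ionic species references in 0.1 N HCl and 0.1 N NaOH. Exact pH measured for each spectrum. pKa calculated by the Albert–Serjeant formula.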

Rattus norvegicus [3] = test: Hypoglycemic effect in Wistar albino rat assessed as effect on blood glucose at 0.25 mg/kg, po; assay type: functional, organism-based; design: dose 0.25 mg/kg
How it was run: (§1)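 Adult fed Wistar albino rats, conscious, free access to water and standard pellet diet, held in a small cabinet from 60 min before sampling. Single oral dose in DMSO (0.2 mL) at time zero; controls got DMSO alone. Tail blood drop at 0, 1, 2, 3 and 4 h, glucose by reagent strip and glucometer. Mean ± sem, n = 3 rats.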

Thoracic aorta [4] = test: Vasorelaxant activity in Wistar rat thoracic aortic ring assessed as inhibition of 80 mM KCl-induced contraction; assay type: functional, tissue-based
How it was run: (§2)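 Thoracic aorta rings (2–3 mm) from adult Wistar rats, held at 1.5 g tension in Krebs-type solution pH 7.36, 37 °C, O2/CO2 95:5. After 60 min equilibration, contracted with 30 or 80 mM KCl, some with 10 µM glibenclamide. Cumulative drug additions to maximal relaxation; isometric tension by force transducer. Relaxation as % of KCl contraction; EC50 from concentration-response curves; mean ± sem, n experiments.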

Homo sapiens [5] = species on record: Homo sapiens; test: Activation of ATP-sensitive potassium channel in vascular smooth muscle cells (unknown origin) assessed as increase in elastin production after 48 hrs by ELISA
How it was run: (§3)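 Primary aortic smooth muscle cells serum-starved overnight in 1% FCS-DMEM, seeded 25,000 cells/well and adhered overnight. Compounds in DMSO (final <1%) for 48 h, some wells with 10 µM glibenclamide throughout. Controls were DMSO alone, 1 mM minoxidil in water, or diazoxide. Cells fixed in 4% paraformaldehyde, extracellular elastin by anti-elastin ELISA with HRP secondary, read by absorbance. n = 3–4 from different cultures; ANOVA.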

Rattus norvegicus [6] = species on record: Rattus norvegicus; test: Activation of ATP-sensitive potassium channel in Wistar rat pancreatic islets assessed as inhibition of 16.7 mM of glucose-induced insulin secretion by measuring residual insulin secretion at 50 uM after 90 mins relative to control
How it was run: (§4)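 Islets from adult fed Wistar rats, groups of 10. Preincubated 30 min at 37 °C in bicarbonate salt medium with 2.8 mM glucose and 0.5% dialysed albumin, gassed O2/CO2 95:5. Then 90 min at 37 °C in same medium with 16.7 mM glucose plus drug. Insulin by radioimmunoassay against rat insulin standard, expressed as % of drug-free 16.7 mM glucose control.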

Thoracic aorta [7] = test: Vasorelaxant activity in Wistar rat thoracic aortic ring assessed as inhibition of 30 mM KCl-induced contraction; assay type: functional, tissue-based; how it was run: as §2
Homo sapiens [8] = species on record: Homo sapiens; test: Activation of ATP-sensitive potassium channel in vascular smooth muscle cells (unknown origin) assessed as increase in elastin production at 100 uM after 48 hrs by ELISA
Thoracic aorta [9] = test: Vasorelaxant activity in Wistar rat thoracic aortic ring assessed as inhibition of KCl-induced contraction in presence of glibenclamide; assay type: functional, tissue-based; how it was run: as §2
Rattus norvegicus [10] = species on record: Rattus norvegicus; test: Activation of ATP-sensitive potassium channel in Wistar rat pancreatic islets assessed as inhibition of 16.7 mM of glucose-induced insulin secretion by measuring residual insulin secretion at 10 uM after 90 mins relative to control; how it was run: as §4
Homo sapiens [11] = species on record: Homo sapiens; test: Activation of ATP-sensitive potassium channel in vascular smooth muscle cells (unknown origin) assessed as increase in elastin production at 100 uM after 48 hrs by ELISA; how it was run: as §3
Homo sapiens [12] = species on record: Homo sapiens; test: Activation of ATP-sensitive potassium channel in vascular smooth muscle cells (unknown origin) assessed as increase in elastin production at 10 to 100 uM after 48 hrs by ELISA in presence of glibenclamide; how it was run: as §3
Rattus norvegicus [13] = test: Activation of ATP-sensitive potassium channel in Wistar albino rat assessed as effect on blood glucose at 50 mg/kg, po; assay type: functional, organism-based; design: dose 50 mg/kg; how it was run: as §1
Rattus norvegicus [14] = species on record: Rattus norvegicus; test: Activation of ATP-sensitive potassium channel in Wistar rat thoracic aortic ring assessed as rightward shift; assay type: tissue-based; details: Aorta; how it was run: as §2
Homo sapiens [15] = species on record: Homo sapiens; test: Activation of ATP-sensitive potassium channel in vascular smooth muscle cells (unknown origin) assessed as increase in elastin production at 50 uM after 48 hrs by ELISA
How it was run: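 Primary aortic smooth muscle cells were serum-starved overnight in 1% FCS-DMEM, seeded at 25,000 cells/well and left to adhere overnight. They were then exposed for 48 h in 1% FCS-DMEM to compound in DMSO (final DMSO <1%). Cells were fixed in 4% paraformaldehyde, blocked with 2% BSA, then labelled with anti-elastin antibody (1:1000) and HRP secondary (1:50,000). The reaction was stopped with sulfuric acid and absorbance read. Negative control was DMSO; positive control was 1 mM minoxidil.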

Rattus norvegicus [16] = test: Hyperglycemic effect in Wistar albino rat assessed as effect on blood glucose at 50 mg/kg, po; assay type: functional, organism-based; design: dose 50 mg/kg; how it was run: as §1
Homo sapiens [17] = species on record: Homo sapiens; test: Activation of ATP-sensitive potassium channel in vascular smooth muscle cells (unknown origin) assessed as increase in elastin production at 10 to 100 uM after 48 hrs by ELISA; how it was run: as §3
Homo sapiens [18] = species on record: Homo sapiens; test: Activation of ATP-sensitive potassium channel in vascular smooth muscle cells (unknown origin) assessed as increase in elastin production at 10 to 20 uM after 48 hrs by ELISA; how it was run: as §3

SMILES: COc1ccc(Cl)cc1S(=O)(=O)NC(=S)NC(C)C
- pKa [2]: 5.74
- EC50 (Thoracic aorta [1]): > 300 µM

SMILES: CCOc1ccc(Cl)cc1S(=O)(=O)NC(=S)NC(C)C
- EC50 (Thoracic aorta [1]): > 300 µM

SMILES: CCOc1ccc(Cl)cc1S(=O)(=O)NC(=O)NC1CCCCC1
- EC50 (Thoracic aorta [1]): > 300 µM

SMILES: COc1ccc(Cl)cc1C(=O)NCCc1ccc(S(=O)(=O)NC(=O)NC2CCCCC2)cc1
- Activity (Rattus norvegicus [3]): Active

SMILES: COc1ccc(Cl)cc1S(=O)(=O)NC(=O)Nc1ccc(F)cc1
- EC50 (Thoracic aorta [1]): > 300 µM

SMILES: COc1ccc(Cl)cc1S(=O)(=O)NC(=O)NC1CCCCC1
- pKa [2]: 5.46
- EC50 (Thoracic aorta [1]): > 300 µM

SMILES: CCOc1ccc(Cl)cc1S(=O)(=O)NC(=O)NC(C)C
- EC50 (Thoracic aorta [1]): > 300 µM

SMILES: COc1ccc(Cl)cc1S(=O)(=O)NC(=O)NC(C)C
- pKa [2]: 5.65
- EC50 (Thoracic aorta [1]): > 300 µM

SMILES: CCOc1ccc(Cl)cc1S(=O)(=O)NC(=O)Nc1ccccc1
- EC50 (Thoracic aorta [1]): > 300 µM

SMILES: O=C(NC(=S)NCc1ccccc1)c1ccccc1OCc1ccccc1
- EC50 (Thoracic aorta [1]): > 100 µM

SMILES: COc1ccc(F)cc1S(=O)(=O)NC(=O)NC(C)C
- pKa [2]: 5.52
- EC50 (Thoracic aorta [1]): > 300 µM

SMILES: CCNC(=S)NS(=O)(=O)c1cc(Cl)ccc1OC
- EC50 (Thoracic aorta [1]): > 300 µM

SMILES: COc1ccc(Cl)cc1S(=O)(=O)NC(=O)Nc1ccccc1
- pKa [2]: 4.5
- EC50 (Thoracic aorta [1]): > 300 µM

SMILES: CC1=Nc2ccc(Cl)cc2S(=O)(=O)N1 [DIAZOXIDE]
- EC50 (Thoracic aorta [4]): > 300 µM
- Activity (Rattus norvegicus [6]): 28.8%
- Activity (Homo sapiens [15]): 67%
- Activity (Rattus norvegicus [16]): Active
- Activity (Rattus norvegicus [10]): 70%

SMILES: CCNC(=O)NC(=O)c1ccccc1OC
- EC50 (Thoracic aorta [1]): > 100 µM

SMILES: COc1ccc(Cl)cc1S(=O)(=O)NC(=S)NCc1ccccc1
- EC50 (Thoracic aorta [1]): > 300 µM

SMILES: CCOc1ccc(Cl)cc1S(=O)(=O)NC(=S)NCc1ccccc1
- EC50 (Thoracic aorta [1]): > 300 µM

SMILES: CCOc1ccc(Cl)cc1S(=O)(=O)NC(=S)Nc1ccc(F)cc1
- EC50 (Thoracic aorta [1]): > 300 µM

SMILES: COc1ccc(F)cc1S(=O)(=O)NC(=S)NC(C)C
- EC50 (Thoracic aorta [1]): > 300 µM

More lines, main results first:

- EC50 (Thoracic aorta [1]): 35.9 µM
SMILES: COc1ccccc1C(=O)NC(=O)NC1CCCCC1

- EC50 (Thoracic aorta [1]): 21.1 µM
SMILES: O=C(NCc1ccccc1)NC(=O)c1ccccc1OCc1ccccc1

- EC50 (Thoracic aorta [1]): 91.4 µM
SMILES: COc1ccccc1C(=O)NC(=O)NC(C)C

- EC50 (Thoracic aorta [4]): 38.1 µM
- Activity (Homo sapiens [5]): Dose-dependent effect
- Activity (Rattus norvegicus [6]): 105%
- EC50 (Thoracic aorta [7]): 15.7 µM
- Activity (Homo sapiens [8]): 30%
- EC50 (Thoracic aorta [9]): 28.1 µM
- Activity (Rattus norvegicus [10]): 90.9%
- Activity (Homo sapiens [11]): 30%
- Activity (Homo sapiens [12]): inactive
- EC50 (Thoracic aorta [1]): 18.6 µM
SMILES: COc1ccccc1C(=O)NC(=S)NC(C)C

- EC50 (Thoracic aorta [4]): 121 µM
- Activity (Rattus norvegicus [6]): 44.9%
- EC50 (Thoracic aorta [7]): 12 µM
- EC50 (Thoracic aorta [9]): 64.9 µM
- Activity (Rattus norvegicus [10]): 83.8%
- EC50 (Thoracic aorta [1]): 16.5 µM
SMILES: CCCOc1ccccc1C(=O)NC(=S)Nc1ccccc1
- Activity (Rattus norvegicus [13]): inactive

- EC50 (Thoracic aorta [1]): 34.5 µM
SMILES: COc1ccccc1C(=O)NC(=S)Nc1ccccc1

- EC50 (Thoracic aorta [1]): 31.8 µM
SMILES: CCC(C)NC(=O)NC(=O)c1ccccc1OC (stereo not given)

- EC50 (Thoracic aorta [1]): 59.6 µM
SMILES: CCCOc1ccccc1C(=O)NC(=O)Nc1ccccc1

- EC50 (Thoracic aorta [1]): 26.8 µM
SMILES: CC(C)NC(=O)NC(=O)c1ccccc1OCc1ccccc1

- EC50 (Thoracic aorta [1]): 58.2 µM
SMILES: CCCOc1ccccc1C(=O)NC(=O)NC1CCCCC1

- EC50 (Thoracic aorta [1]): 26.7 µM
SMILES: COc1ccccc1C(=O)NC(=O)Nc1ccccc1

- EC50 (Thoracic aorta [1]): 33.8 µM
SMILES: O=C(NC(=O)c1ccccc1OCc1ccccc1)NC1CCCCC1

- EC50 (Thoracic aorta [1]): 47.2 µM
SMILES: COc1ccccc1C(=O)NC(=S)NCc1ccccc1

- EC50 (Thoracic aorta [4]): 45.6 µM
- Activity (Homo sapiens [5]): Dose-dependent effect
- Activity (Rattus norvegicus [6]): 21.4%
- EC50 (Thoracic aorta [7]): 15.3 µM
- Activity (Homo sapiens [8]): 30%
- EC50 (Thoracic aorta [9]): 20.2 µM
- Activity (Rattus norvegicus [10]): 90.1%
- Activity (Homo sapiens [11]): 30%
- Activity (Homo sapiens [12]): inactive
- EC50 (Thoracic aorta [1]): 12.2 µM
SMILES: CCC(C)NC(=O)NC(=O)c1ccccc1OCc1ccccc1 (stereo not given)
- Activity (Rattus norvegicus [13]): inactive
- Activity (Rattus norvegicus [14]): Dose-dependent effect

- EC50 (Thoracic aorta [1]): 36.6 µM
SMILES: CCC(C)NC(=S)NC(=O)c1ccccc1OC (stereo not given)

- EC50 (Thoracic aorta [4]): 57.1 µM
- Activity (Rattus norvegicus [6]): 99.6%
- Activity (Homo sapiens [17]): inactive
- EC50 (Thoracic aorta [7]): 17.4 µM
- EC50 (Thoracic aorta [9]): 28.2 µM
- Activity (Rattus norvegicus [10]): 94.1%
- EC50 (Thoracic aorta [1]): 15.2 µM
SMILES: CCNC(=S)NC(=O)c1ccccc1OC

- EC50 (Thoracic aorta [1]): 17.3 µM
SMILES: CCCCCNC(=O)NC(=O)c1ccccc1OCc1ccccc1

- EC50 (Thoracic aorta [4]): 36.6 µM
- Activity (Rattus norvegicus [6]): 113%
- EC50 (Thoracic aorta [7]): 17.2 µM
- Activity (Homo sapiens [18]): inactive
- EC50 (Thoracic aorta [9]): 38 µM
- Activity (Rattus norvegicus [10]): 110%
- EC50 (Thoracic aorta [1]): 16.7 µM
SMILES: CCNC(=O)NC(=O)c1ccccc1OCc1ccccc1

- EC50 (Thoracic aorta [1]): 71.1 µM
SMILES: CCCOc1ccccc1C(=O)NC(=S)NCc1ccccc1
